Data from ChEMBL document CHEMBL1134684, “Phenoxypropoxybiguanides, prodrugs of DHFR-inhibiting diaminotriazine antimalarials” (J Med Chem, 2001).
≈ marks a conversion by molar mass, not a printed value.

Experiments:
[1] = species on record: Mus musculus; test: Dose needed to increase the 100% survival of treated animals (mouse), to twice the number of days; assay type: ADME, organism-based; details: in vivo
[2] = species on record: Mus musculus; test: Dose required for 100%, 31 day survival of Plasmodium berghei inoculated mice (Mus musculus).; assay type: ADME, organism-based; details: in vivo, 744 h
Summary of the method: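 Same mouse P. berghei KBG-173 model, with ip infection on day 0 and oral bid treatment on days 3, 4 and 5. The experiment runs 31 days. The complete survival dose is the dose at which all animals are alive on day 31.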

[3] = In vivo antimalarial activity against Plasmodium berghei in mice (Mus musculus) after 6 days; assay type: functional; details: 144 h
Summary of the method: (§1)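 Male or female CD-1 mice (4-5 weeks, 20-25 g) infected ip on day 0 with 5 × 10⁴ P. berghei KBG-173 parasitized erythrocytes. Oral doses in 0.5% hydroxyethylcellulose/0.1% Tween-80, given bid 6 h apart on days 3, 4 and 5, computed as free base. Giemsa-stained tail-blood smears on day 6 give % infected RBC. ED90 is the dose reducing parasitemia to 10% of untreated infected controls.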

[4] = test system: Plasmodium falciparum; test: In vitro antimalarial activity against Plasmodium falciparum W2; assay type: functional, organism-based
Summary of the method: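 Chloroquine-, quinine-, sulfadoxine- and pyrimethamine-resistant Indochina W-2 clone tested in a semiautomated microdilution assay. Graded drug concentrations incubated 66 h in medium with physiological folic acid. Read-out is inhibition of radiolabeled hypoxanthine incorporation.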

[5] = test system: Plasmodium falciparum; test: In vitro antimalarial activity against Plasmodium falciparum K1; assay type: functional
Summary of the method: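 K1 parasites synchronized with 5% sorbitol. Drugs in methanol or DMSO, 2-fold serially diluted. Cultures at 2% hematocrit and 0.5% parasitemia (>95% rings) in 10% human serum under 5% O₂/5% CO₂/90% N₂ at 37.5 °C for 24-30 h. Romanowsky-stained thick films scored. MIC is the lowest concentration preventing >90% maturation to normal schizonts.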

[6] = test system: Mus musculus; test: Compound was tested in vivo for antimalarial activity against Plasmodium berghei in mice (Mus musculus) after 6 days of administration (ED90 is the dose necessary to reduce the percentage of infected cells to 10% of the level found in the infected untreated controls); assay type: functional; details: 144 h; summary of the method: as §1
[7] = species on record: Mus musculus; test: Dose required by the animals(mouse) to survive after 31 days; assay type: ADME, organism-based; details: in vivo, 744 h
Summary of the method: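 P. berghei KBG-173 in male or female CD-1 mice (4-5 weeks, 20-25 g), infected ip on day 0 with 5 × 10⁴ parasitized erythrocytes. Oral doses in 0.5% hydroxyethylcellulose/0.1% Tween-80 (10 mL/kg, free base), bid 6 h apart on days 3-5. Experiment run 31 days; complete survival dose = dose at which all animals survive to day 31.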

Row | SMILES | ED [1] | Dose [2] | ED90 [3] | IC50 [4] | IC90 [5] | further results
1 | CC(C)/N=C(N)/N=C(\N)NOCCCOc1ccc(Br)cc1 | 64 mg/kg | 135 mg/kg | < 32 mg/kg |  |  | 
2 | CC1(C)N=C(N)N=C(N)N1OCCCSc1ccc(Cl)cc1 |  |  |  | 0.0288 ng/mL (≈ 0.0842 nM) | 2.08 ng/mL (≈ 6.08 nM) | 
3 | CC1(C)N=C(N)N=C(N)N1OCCCOc1ccc2ccccc2c1.Cl |  |  |  | 0.0333 ng/mL | 1.56 ng/mL | 
4 | Cc1ccc(OCCCON/C(N)=N/C(N)=N/C(C)C)c(C)c1.Cl | 170 mg/kg | 235 mg/kg | 120 mg/kg |  |  | 
5 | Cc1cc(C)c(C)c(OCCCON/C(N)=N/C(N)=N/C(C)C)c1.Cl | > 128 mg/kg |  | < 128 mg/kg |  |  | 
6 | CCN(CC)CCCC(C)Nc1ccnc2cc(Cl)ccc12 (centres undefined) [CHLOROQUINE] |  |  |  |  |  | ED90 [6]: 3 mg/kg; Complete survival dose [7]: 256 mg/kg
7 | CC(C)/N=C(N)/N=C(\N)NOCCCOc1ccc(F)c(F)c1.Cl | 27 mg/kg | 77 mg/kg | < 16 mg/kg |  |  | 
8 | CC1(C)N=C(N)N=C(N)N1OCCCOc1ccc(F)c(F)c1.Cl |  |  |  | 0.0332 ng/mL | 0.38 ng/mL | 
9 | Cc1cc(OCCCON2C(N)=NC(N)=NC2(C)C)ccc1C(C)C.Cl |  |  |  | 0.0719 ng/mL | 11.7 ng/mL | 
10 | CC(C)NC(=N)NC(=N)NOCCCOc1ccc(Cl)c(Cl)c1 | 16 mg/kg | 33 mg/kg | < 16 mg/kg |  |  | 
11 | Cc1ccc(SCCCON/C(N)=N/C(N)=N/C(C)C)cc1.Cl | 117 mg/kg | 265 mg/kg | 92 mg/kg |  |  | 
12 | CC1(C)N=C(N)N=C(N)N1OCCCOc1cc(F)c(F)cc1F.Cl |  |  |  | 0.032 ng/mL | 0.94 ng/mL | 
13 | CC(C)/N=C(N)/N=C(\N)NOCCCSc1cc(Cl)ccc1Cl | > 128 mg/kg |  | < 128 mg/kg |  |  | 
14 | CC(C)/N=C(N)/N=C(\N)NOCCCOc1cccc2ccccc12.Cl | 185 mg/kg | 495 mg/kg | > 256 mg/kg |  |  | 
15 | CC(C)/N=C(N)/N=C(\N)NOCCCOc1ccc(F)cc1F.Cl | > 128 mg/kg |  | > 128 mg/kg |  |  | 
16 | CC(C)/N=C(N)/N=C(\N)NOCCCOc1cc(F)cc(F)c1F.Cl | 107 mg/kg | 180 mg/kg | 74 mg/kg |  |  | 
17 | CC1(C)N=C(N)N=C(N)N1OCCCSc1cc(Cl)ccc1Cl |  |  |  | 0.0254 ng/mL (≈ 0.0675 nM) | 2.08 ng/mL (≈ 5.53 nM) | 
18 | CC1(C)N=C(N)N=C(N)N1OCCCOc1ccc(F)cc1F.Cl |  |  |  | 0.0285 ng/mL | 0.42 ng/mL | 
19 | N=C(NOCCCOc1cc(Cl)c(Cl)cc1Cl)NC(=N)NC1CCCCC1 | 275 mg/kg | 470 mg/kg | > 256 mg/kg |  |  | 
20 | CCc1ccc(OCCCO/N=C(N)/N=C(\N)NC(C)C)cc1.Cl | 158 mg/kg | 505 mg/kg | 96 mg/kg |  |  | 
21 | CCCCCCCCCC1N=C(N)N=C(N)N1OCCCOc1cc(Cl)c(Cl)cc1Cl (centres undefined) |  |  |  | > 0.5 ng/mL | > 640 ng/mL | 
22 | CC(C)NC(=N)NC(=N)NOCCCOc1cc(Cl)c(Cl)cc1Cl | 30 mg/kg | 76 mg/kg | < 16 mg/kg |  |  | 
23 | CC1(C)N=C(N)N=C(N)N1OCCCSc1ccc(F)cc1.Cl |  |  |  | 0.0222 ng/mL | 1.25 ng/mL | 
24 | CC(C)/N=C(N)/N=C(\N)NOCCCOc1ccc(C(C)(C)C)cc1.Cl | 460 mg/kg | 1480 mg/kg | > 128 mg/kg |  |  | 
25 | Cc1ccc(OCCCON/C(N)=N/C(N)=N/C(C)C)cc1.Cl | 265 mg/kg | 445 mg/kg | 113 mg/kg |  |  | 
26 | CC(C)NC(=N)NC(=N)NOCCCOc1ccc(Cl)cc1 | 26 mg/kg | 79 mg/kg | < 16 mg/kg |  |  | 
27 | CC1(C)N=C(N)N=C(N)N1OCCCOc1cc(Cl)c(Cl)cc1Cl |  |  |  | 0.047 ng/mL (≈ 0.119 nM) | 1.43 ng/mL (≈ 3.62 nM) | 
28 | Cc1ccc(OCCCON/C(N)=N/C(N)=N/C(C)C)cc1C.Cl | > 128 mg/kg |  | > 128 mg/kg |  |  | 

Row | SMILES | ED [1] | Dose [2] | ED90 [3] | IC50 [4] | IC90 [5] | further results
29 | CC1(C)N=C(N)N=C(N)N1OCCCOc1cccc(C(F)(F)F)c1.Cl |  |  |  | 0.0299 ng/mL | 2.5 ng/mL | 
30 | CC(C)/N=C(N)/N=C(\N)NOCCCOc1ccccc1.Cl | 165 mg/kg | 540 mg/kg | 124 mg/kg |  |  | 
31 | N=C1N=C(N)NC2(CCCCC2)N1OCCCOc1cc(Cl)c(Cl)cc1Cl |  |  |  | 0.113 ng/mL (≈ 0.26 nM) | 66.7 ng/mL (≈ 153 nM) | 
32 | CC1(C)NC(N)=NC(=N)N1OCCCOc1ccc(Cl)cc1Cl |  |  |  | 0.0379 ng/mL (≈ 0.105 nM) | 1.67 ng/mL (≈ 4.64 nM) | 
33 | CC1(C)N=C(N)N=C(N)N1OCCc1cccc(C(F)(F)F)c1.Cl |  |  |  | 0.184 ng/mL | 40 ng/mL | 
34 | CC1(C)N=C(N)N=C(N)N1OCCCOc1ccc(Cl)cc1 |  |  |  |  | 0.63 ng/mL (≈ 1.93 nM) | 
35 | CC1(C)N=C(N)N=C(N)N1OCCCOc1ccc(Br)cc1.Cl |  |  |  |  | 0.4 ng/mL | 
36 | CC(C)/N=C(N)/N=C(\N)NOCCCOc1ccc(F)cc1 | 30 mg/kg | 90 mg/kg | < 16 mg/kg |  |  | 
37 | CC(C)/N=C(N)/N=C(\N)NOCc1ccc(Cl)c(Cl)c1 | 22 mg/kg | 32 mg/kg | < 8 mg/kg |  |  | 
38 | CC(C)/N=C(N)/N=C(\N)NOCCCSc1ccc(Cl)cc1 | 112 mg/kg | 182 mg/kg | 73 mg/kg |  |  | 
39 | CCc1nc(N)nc(N)c1-c1ccc(Cl)cc1 [PYRIMETHAMINE] |  |  |  |  | 1740 ng/mL (≈ 7020 nM) | ED90 [6]: 1.2 mg/kg; Complete survival dose [7]: 400 mg/kg
40 | COc1cc(OCCCON2C(N)=NC(N)=NC2(C)C)cc(OC)c1OC.Cl |  |  |  | 0.211 ng/mL | 1.25 ng/mL | 
41 | COc1ccc(OCCCON2C(N)=NC(N)=NC2(C)C)cc1.Cl |  |  |  | 0.0342 ng/mL | 0.32 ng/mL | 
42 | CC1(C)N=C(N)N=C(N)N1c1ccc(Cl)cc1 [CYCLOGUANIL] |  |  |  | > 0.5 ng/mL | 152 ng/mL (≈ 604 nM) | 
43 | CC1(C)N=C(N)N=C(N)N1OCCCOc1cc(F)cc(F)c1F.Cl |  |  |  | 0.0301 ng/mL | 0.63 ng/mL | 
44 | CC1(C)N=C(N)N=C(N)N1OCCCOc1ccc([N+](=O)[O-])cc1.Cl |  |  |  | 0.0299 ng/mL | 0.32 ng/mL | 
45 | CC(C)/N=C(N)/N=C(\N)NOCCCSc1ccc(F)cc1.Cl | 109 mg/kg | 183 mg/kg | 70 mg/kg |  |  | 
46 | CC(C)/N=C(N)/N=C(\N)NOCCCOc1cccc(C(F)(F)F)c1.Cl | 73 mg/kg | 140 mg/kg | 27 mg/kg |  |  | 
47 | CC(C)/N=C(N)/N=C(\N)NOCCCOc1ccc2ccccc2c1.Cl | < 128 mg/kg |  | < 128 mg/kg |  |  | 
48 | CC(C)/N=C(N)/N=C(\N)NOCCCOc1ccc(Cl)cc1Cl | 28 mg/kg | 64 mg/kg | 17 mg/kg |  |  | 
49 | Cc1cccc(OCCCON/C(N)=N/C(N)=N/C(C)C)c1.Cl | > 128 mg/kg |  | > 128 mg/kg |  |  | 
50 | CC(C)/N=C(N)/N=C(\N)NOCCCOc1cc(F)c(F)cc1F.Cl | 71 mg/kg | 128 mg/kg | 18 mg/kg |  |  | 
51 | COc1ccc(OCCCO/N=C(N)/N=C(\N)NC(C)C)cc1.Cl | > 128 mg/kg |  | > 128 mg/kg |  |  | 
52 | CC1(C)N=C(N)N=C(N)N1OCCOc1cc(Cl)c(Cl)cc1Cl |  |  |  | 0.278 ng/mL (≈ 0.73 nM) | 40 ng/mL (≈ 105 nM) | 
53 | Cc1cc(OCCCON/C(N)=N/C(N)=N/C(C)C)ccc1C(C)C.Cl | 128 mg/kg |  | < 128 mg/kg |  |  | 
54 | CC1(C)N=C(N)N=C(N)N1OCCCOc1ccc(F)cc1.Cl |  |  |  |  | 0.63 ng/mL | 
55 | Cc1cccc(OCCCON2C(N)=NC(N)=NC2(C)C)c1.Cl |  |  |  | 0.0416 ng/mL | 0.37 ng/mL | 
